The source made the active and inactive calls. The rule behind the calls is not given here.
What was measured:
HCT-116 [1] = assay: Induction of cell cycle arrest in human HCT116 cells assessed as accumulation at G1 phase at 5 uM after 12 hrs by propidium iodide staining-based flow cytometry (reference value: 35%); format: functional
HepG2 = assay: Antiproliferative activity against human HepG2 cells assessed as reduction in cell viability after 72 hrs by MTT assay; format: functional, cell-based; conditions: HepG2, 72 h
Summary of the method: (§1)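 3000 cells/well incubated in triplicate with serial concentrations of compound for 24, 48 or 72 h at 37 °C. MTT (5.0 mg/mL solution) added 3 h before the end. Formazan dissolved in DMSO, absorbance read at 570 and 630 nm. Viability normalised to vehicle control. IC50 from non-linear regression (variable slope), mean ± SD of triplicates.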

HCT-116 [2] = assay: Induction of cell cycle arrest in human HCT116 cells assessed as accumulation at S phase at 5 uM after 12 hrs by propidium iodide staining-based flow cytometry (reference value: 55%); format: functional
HCT-116 [3] = assay: Induction of apoptosis in human HCT116 cells assessed as dead cells at 10 uM after 24 hrs by annexin V/7-ADD staining-based flow cytometry (reference value: 3.10%); format: functional
HCT-116 [4] = assay: Induction of apoptosis in human HCT116 cells assessed as dead cells at 5 uM after 24 hrs by annexin V/7-ADD staining-based flow cytometry (reference value: 3.10%); format: functional
HT-29 [5] = assay: Antiproliferative activity against human HT-29 cells assessed as reduction in cell viability after 72 hrs by MTT assay; format: functional, cell-based; conditions: HT-29, 72 h; summary of the method: as §1
HCT-116 [6] = assay: Induction of apoptosis in human HCT116 cells assessed as early apoptotic cells at 5 uM after 24 hrs by annexin V/7-ADD staining-based flow cytometry (reference value: 5.20%); format: functional
[7] = Antiproliferative activity against human SKOV3 cells assessed as reduction in cell viability after 72 hrs by MTT assay; format: functional, cell-based; conditions: SK-OV-3, 72 h; summary of the method: as §1
HCT-116 [8] = assay: Induction of apoptosis in human HCT116 cells assessed as late apoptotic cells at 2.5 uM after 24 hrs by annexin V/7-ADD staining-based flow cytometry (reference value: 1.65%); format: functional
HCT-116 [9] = assay: Induction of apoptosis in human HCT116 cells assessed as live cells at 5 uM after 24 hrs by 7-ADD and caspase 3/7 activity-based flow cytometry (reference value: 92.60%); format: functional
UACC-903 [10] = assay: Antiproliferative activity against human UACC-903 cells assessed as reduction in cell viability after 24 hrs by MTT assay; format: functional, cell-based; conditions: UACC-903, 24 h; summary of the method: as §1
HCT-116 [11] = assay: Induction of apoptosis in human HCT116 cells assessed as early apoptotic cells at 2.5 uM after 24 hrs by 7-ADD and caspase 3/7 activity-based flow cytometry (reference value: 2.45%); format: functional
HCT-116 [12] = assay: Cytotoxicity against human HCT116 cells assessed as reduction in cell viability after 48 hrs MTT assay; format: functional, cell-based
Summary of the method: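 Cells (HCT116, nHDF in serum-free fibroblast medium with growth kit, or MEFs) exposed to increasing compound concentrations for 48 h at 37 °C. Viability read by MTT: 3000 cells/well, triplicate, MTT 3 h before end, formazan in DMSO, absorbance 570/630 nm. Mean ± SD.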

HCT-116 [13] = assay: Induction of apoptosis in human HCT116 cells assessed as dead cells at 10 uM after 24 hrs by 7-ADD and caspase 3/7 activity-based flow cytometry (reference value: 3.25%); format: functional
MDA-MB-231 [14] = assay: Antiproliferative activity against human MDA-MB-231 cells assessed as reduction in cell viability after 24 hrs by MTT assay; format: functional, cell-based; conditions: MDA-MB-231, 24 h; summary of the method: as §1
[15] = Antiproliferative activity against human HCT116 cells assessed as reduction in cell viability after 48 hrs by MTT assay; format: functional, cell-based; conditions: HCT-116, 48 h; summary of the method: as §1
HCT-116 [16] = assay: Induction of apoptosis in human HCT116 cells assessed as live cells at 5 uM after 24 hrs by annexin V/7-ADD staining-based flow cytometry (reference value: 90.05%); format: functional
HCT-116 [17] = assay: Induction of apoptosis in human HCT116 cells assessed as late apoptotic cells at 5 uM after 24 hrs by annexin V/7-ADD staining-based flow cytometry (reference value: 1.65%); format: functional
[18] = Antiproliferative activity against human DU145 cells assessed as reduction in cell viability after 24 hrs by MTT assay; format: functional, cell-based; conditions: DU-145, 24 h; summary of the method: as §1
MDA-MB-231 [19] = assay: Antiproliferative activity against human MDA-MB-231 cells assessed as reduction in cell viability after 48 hrs by MTT assay; format: functional, cell-based; conditions: MDA-MB-231, 48 h; summary of the method: as §1
HCT-116 [20] = assay: Induction of ROS generation in human HCT116 cells at 10 uM after 3 hrs by flow cytometry (reference value: 8.06%); format: functional
HCT-116 [21] = assay: Induction of ROS generation in human HCT116 cells at 5 uM after 6 hrs by flow cytometry (reference value: 6%); format: functional
HCT-116 [22] = assay: Induction of apoptosis in human HCT116 cells assessed as live cells at 2.5 uM after 24 hrs by annexin V/7-ADD staining-based flow cytometry (reference value: 90.05%); format: functional
[23] = Antiproliferative activity against human PANC1 cells assessed as reduction in cell viability after 48 hrs by MTT assay; format: functional, cell-based; conditions: PANC-1, 48 h; summary of the method: as §1
[24] = Antiproliferative activity against human PANC1 cells assessed as reduction in cell viability after 72 hrs by MTT assay; format: functional, cell-based; conditions: PANC-1, 72 h; summary of the method: as §1
HCT-116 [25] = assay: Induction of cell cycle arrest in human HCT116 cells assessed as accumulation at G1 phase at 5 uM after 24 hrs by propidium iodide staining-based flow cytometry (reference value: 28%); format: functional
UACC-903 [26] = assay: Antiproliferative activity against human UACC-903 cells assessed as reduction in cell viability after 48 hrs by MTT assay; format: functional, cell-based; conditions: UACC-903, 48 h; summary of the method: as §1
HT-29 [27] = assay: Antiproliferative activity against human HT-29 cells assessed as reduction in cell viability after 24 hrs by MTT assay; format: functional, cell-based; conditions: HT-29, 24 h; summary of the method: as §1
HCT-116 [28] = assay: Induction of ROS generation in human HCT116 cells at 10 uM after 24 hrs by flow cytometry (reference value: 12.42%); format: functional
HCT-116 [29] = assay: Induction of apoptosis in human HCT116 cells assessed as cleaved PARP level at 1 to 10 uM after 24 hrs by Western blot method; format: functional, cell-based
Summary of the method: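 HCT116 lysates after 24 h treatment made in RIPA buffer with protease and phosphatase inhibitors. Resolved by SDS-PAGE (4-12%), transferred to PVDF, probed for PARP with β-actin as loading control, detected by ECL.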

HCT-116 [30] = assay: Induction of ROS generation in human HCT116 cells at 5 uM after 24 hrs by flow cytometry (reference value: 12.42%); format: functional
RKO = assay: Antiproliferative activity against human RKO cells assessed as reduction in cell viability after 48 hrs by MTT assay; format: functional, cell-based; summary of the method: as §1
HCT-116 [31] = assay: Induction of cell cycle arrest in human HCT116 cells assessed as reduction of G2/M phase at 5 uM after 24 hrs by propidium iodide staining-based flow cytometry (reference value: 24%); format: functional; set-up: scale not given: the % may be the effect or the level left
UACC-903 [32] = assay: Antiproliferative activity against human UACC-903 cells assessed as reduction in cell viability after 72 hrs by MTT assay; format: functional, cell-based; conditions: UACC-903, 72 h; summary of the method: as §1

CC(=O)Oc1ccccc1C(=O)NCC[Se]C#N
Activity (HCT-116 [1]): 62%
IC50 (HepG2): 4.3 µM
Activity (HCT-116 [2]): 14%
Activity (HCT-116 [3]): 1.6%
Activity (HCT-116 [4]): 1.3%
IC50 (HT-29 [5]): 2.1 µM
Activity (HCT-116 [6]): 36.15%
IC50 [7]: 4.4 µM
Activity (HCT-116 [8]): 8.3%
Activity (HCT-116 [9]): 20.55%
IC50 (UACC-903 [10]): 24.3 µM
Activity (HCT-116 [11]): 28.45%
Activity (HCT-116 [12]): Active
Activity (HCT-116 [13]): 2.25%
IC50 (MDA-MB-231 [14]): 21.1 µM
IC50 [15]: 2.5 µM
Activity (HCT-116 [16]): 31.2%
Activity (HCT-116 [17]): 31.35%
IC50 [18]: 8.2 µM
IC50 (MDA-MB-231 [19]): 5.5 µM
Activity (HCT-116 [20]): 9%
Activity (HCT-116 [21]): 13.12%
Activity (HCT-116 [22]): 76.8%
IC50 [23]: 2.1 µM
IC50 [24]: 2.6 µM
Activity (HCT-116 [25]): 68%
IC50 (UACC-903 [26]): 4 µM
IC50 (HT-29 [27]): 3.4 µM
Activity (HCT-116 [28]): 80.54%
Activity (HCT-116 [29]): Active
Activity (HCT-116 [30]): 66.42%
IC50 (RKO): 2.2 µM
Activity (HCT-116 [31]): 19%
IC50 (UACC-903 [32]): 2.9 µM
